Measured values reported in ChEMBL document CHEMBL1131235, “(R)-(+)-2-[[[3-(Morpholinomethyl)-2H-chromen-8-yl]oxy]methyl] morpholine methanesulfonate: a new selective rat 5-hydroxytryptamine1B receptor antagonist” (J Med Chem, 1998).
Several values for one entry are separate records, joined by “and”; a condition that tells them apart may be missing. Identical values can stand only once.

What was measured:
Rattus norvegicus [1] = organism: Rattus norvegicus; assay: Effect on 5-HIAA/5-HT turnover in Hippocampus of rat brain, expressed as percent of control; format: functional
Method in brief: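 Rats received compound 20 mg/kg sc or saline 30 min before NSD 1015 (3-hydroxybenzylhydrazine dihydrochloride), 100 mg/kg sc. They were killed 30 min later. Hypothalamus, hippocampus, frontal cortex and striatum were dissected, frozen on dry ice and stored at -70 °C. 5-HTP, 5-HT and 5-HIAA were measured by HPLC and expressed as % of saline control.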

Rattus norvegicus [2] = organism: Rattus norvegicus; assay: Percent control of the stimulation ratio S2 (second stimulation)/S1(first stimulation) at a concentration of 1000 nM. (p<0.05); format: functional
[3] = Potentiation of K+ stimulated release of [3H]-5-HT from brain slices at a concentration of 10 nM. (activity expressed as ratio of S2 (second stimulation)/S1(first stimulation)); format: functional, Rattus norvegicus
Method in brief: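 Rat occipital cortex slices (0.3 × 0.3 mm) preloaded with [3H]-5-HT, superfused at 0.4 mL/min with oxygenated Krebs-Henseleit pH 7.4 containing 2.5 μM citalopram. Two 4-min 25 mM KCl pulses at 62 and 98 min, compound present for 72 min spanning S2. Fractional release counted by liquid scintillation. S2/S1 ratio reported, also as % of control; n=3–8.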

[4] = target: 5-hydroxytryptamine receptor 7 (Rattus norvegicus, UniProt P32305); assay: Binding affinity against 5-hydroxytryptamine 7 receptor using from CHO cell membranes [3H]5-HT as the radioligand.
Method in brief: (§1)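 Binding by the Johansson et al. method. 5-HT2A used [3H]ketanserin and 5-HT2C used [3H]mesulergine, both on rat cortex. 5-HT6 and 5-HT7 used [3H]-5-HT on CHO cell membranes expressing the rat receptors.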

Rattus norvegicus [5] = organism: Rattus norvegicus; assay: Percent control of the stimulation ratio S2 (second stimulation)/S1(first stimulation) at a concentration of 10 nM. (P>0.05); format: functional
[6] = Antagonism of the induced potentiation of K+ stimulated [3H]5-HT release from brain slices with 5-HT (100 nM) at a concentration of 1000 nM.; format: functional, Rattus norvegicus
Method in brief: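 Rat occipital cortex slices (0.3 × 0.3 mm) were preloaded with [3H]-5-HT and superfused at 0.4 mL/min with oxygenated Krebs-Henseleit buffer, pH 7.4, containing 2.5 μM citalopram. After a 50 min wash, 4-min fractions were collected. 25 mM KCl was applied for 4 min at 62 min and again at 98 min. Test compound and 5-HT were given together in the same solution for 72 min. Fraction and slice radioactivity were counted by liquid scintillation. S2/S1 was expressed as % of control; Dunnett's t-test after ANOVA.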

[7] = target: Sigma non-opioid intracellular receptor 1 (Rattus norvegicus, UniProt Q9R0C9); assay: Binding affinity against sigma receptor from rat whole brains using [3H]DTG as the radioligand.
Method in brief: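 Whole rat brain membranes labelled with [3H]DTG (N,N-di(o-tolyl)guanidine), following Ross.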

[8] = target: 5-hydroxytryptamine receptor 2A (Rattus norvegicus, UniProt P14842); assay: Binding affinity against 5-hydroxytryptamine 2A receptor from rat cortex using [3H]ketanserin as the radioligand.; method in brief: as §1
[9] = target: T1, Adrenergic receptor alpha-1 (Rattus norvegicus, UniProt P15823+P23944+P43140); assay: Binding affinity against Alpha-1 adrenergic receptor in rat cortex using [3H]prazosin as the radioligand.; format: tissue-based, Brain
T1 sequence (P15823 whole entry): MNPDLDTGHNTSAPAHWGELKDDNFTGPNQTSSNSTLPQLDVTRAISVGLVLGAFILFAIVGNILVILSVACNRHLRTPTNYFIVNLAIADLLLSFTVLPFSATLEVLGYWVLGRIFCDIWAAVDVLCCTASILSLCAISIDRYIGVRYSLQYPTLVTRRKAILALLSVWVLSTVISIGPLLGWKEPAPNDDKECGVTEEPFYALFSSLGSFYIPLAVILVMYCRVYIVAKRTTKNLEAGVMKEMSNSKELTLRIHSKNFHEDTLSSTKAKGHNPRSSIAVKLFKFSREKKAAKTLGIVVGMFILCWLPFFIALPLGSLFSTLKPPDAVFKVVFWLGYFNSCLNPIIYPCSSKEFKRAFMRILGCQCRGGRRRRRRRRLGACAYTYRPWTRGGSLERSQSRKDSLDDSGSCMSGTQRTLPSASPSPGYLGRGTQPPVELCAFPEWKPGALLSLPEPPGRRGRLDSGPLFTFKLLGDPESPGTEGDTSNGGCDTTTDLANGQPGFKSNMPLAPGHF
T1 sequence (P23944 whole entry): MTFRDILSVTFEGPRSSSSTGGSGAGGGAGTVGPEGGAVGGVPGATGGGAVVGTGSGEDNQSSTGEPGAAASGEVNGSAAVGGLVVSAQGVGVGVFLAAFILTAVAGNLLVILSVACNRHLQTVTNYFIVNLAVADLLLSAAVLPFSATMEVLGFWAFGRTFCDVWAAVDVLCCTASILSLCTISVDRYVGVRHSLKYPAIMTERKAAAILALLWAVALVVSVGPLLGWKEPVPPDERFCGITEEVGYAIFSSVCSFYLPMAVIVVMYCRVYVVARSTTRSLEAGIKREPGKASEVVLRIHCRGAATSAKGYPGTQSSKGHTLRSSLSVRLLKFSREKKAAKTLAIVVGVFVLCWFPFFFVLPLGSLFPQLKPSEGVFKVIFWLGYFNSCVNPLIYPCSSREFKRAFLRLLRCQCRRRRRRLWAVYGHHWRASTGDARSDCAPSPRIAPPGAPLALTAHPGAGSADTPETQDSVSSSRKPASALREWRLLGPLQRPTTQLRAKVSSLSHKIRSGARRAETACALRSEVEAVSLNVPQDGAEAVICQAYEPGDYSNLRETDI
T1 sequence (P43140 whole entry): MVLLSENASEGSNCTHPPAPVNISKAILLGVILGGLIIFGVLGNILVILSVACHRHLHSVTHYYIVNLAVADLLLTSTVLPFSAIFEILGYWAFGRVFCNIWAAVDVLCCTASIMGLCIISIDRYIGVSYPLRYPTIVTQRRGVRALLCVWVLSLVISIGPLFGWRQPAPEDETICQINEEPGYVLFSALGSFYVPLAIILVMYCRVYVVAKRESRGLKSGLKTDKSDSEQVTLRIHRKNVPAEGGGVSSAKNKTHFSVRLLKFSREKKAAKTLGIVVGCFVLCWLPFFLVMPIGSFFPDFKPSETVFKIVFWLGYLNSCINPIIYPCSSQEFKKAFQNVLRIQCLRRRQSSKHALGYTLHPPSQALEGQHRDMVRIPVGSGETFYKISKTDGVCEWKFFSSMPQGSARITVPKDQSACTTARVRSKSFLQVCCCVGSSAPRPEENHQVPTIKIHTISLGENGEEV
Method in brief: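 Binding by the Jackson et al. method. 5-HT1A used [3H]OH-DPAT on rat hippocampus. α1 used [3H]prazosin, α2 [3H]RX821002 and β [3H]dihydroalprenolol, all on rat cortex. D1 used [3H]SCH-23390 on rat striatum. D2 used [3H]raclopride on LtkhD2A cell membranes.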

[10] = target: 5-hydroxytryptamine receptor 6 (Rattus norvegicus, UniProt P31388); assay: Binding affinity against 5-hydroxytryptamine 6 receptor from CHO cell membranes using [3H]5-HT as the radioligand.; method in brief: as §1
5-hydroxytryptamine receptor 6, sequence (P31388 whole entry): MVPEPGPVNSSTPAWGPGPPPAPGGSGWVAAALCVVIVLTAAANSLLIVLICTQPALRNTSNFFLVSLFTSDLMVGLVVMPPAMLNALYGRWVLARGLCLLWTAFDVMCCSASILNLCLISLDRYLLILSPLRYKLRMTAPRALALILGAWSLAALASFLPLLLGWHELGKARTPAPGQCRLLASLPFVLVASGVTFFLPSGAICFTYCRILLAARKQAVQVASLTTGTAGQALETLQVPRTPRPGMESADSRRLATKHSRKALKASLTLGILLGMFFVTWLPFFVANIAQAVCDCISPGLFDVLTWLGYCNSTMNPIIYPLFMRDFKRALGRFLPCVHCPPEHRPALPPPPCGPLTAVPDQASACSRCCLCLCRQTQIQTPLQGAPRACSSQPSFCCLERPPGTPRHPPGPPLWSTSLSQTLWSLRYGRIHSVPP

5-hydroxytryptamine receptor 2A, sequence (P14842 whole entry): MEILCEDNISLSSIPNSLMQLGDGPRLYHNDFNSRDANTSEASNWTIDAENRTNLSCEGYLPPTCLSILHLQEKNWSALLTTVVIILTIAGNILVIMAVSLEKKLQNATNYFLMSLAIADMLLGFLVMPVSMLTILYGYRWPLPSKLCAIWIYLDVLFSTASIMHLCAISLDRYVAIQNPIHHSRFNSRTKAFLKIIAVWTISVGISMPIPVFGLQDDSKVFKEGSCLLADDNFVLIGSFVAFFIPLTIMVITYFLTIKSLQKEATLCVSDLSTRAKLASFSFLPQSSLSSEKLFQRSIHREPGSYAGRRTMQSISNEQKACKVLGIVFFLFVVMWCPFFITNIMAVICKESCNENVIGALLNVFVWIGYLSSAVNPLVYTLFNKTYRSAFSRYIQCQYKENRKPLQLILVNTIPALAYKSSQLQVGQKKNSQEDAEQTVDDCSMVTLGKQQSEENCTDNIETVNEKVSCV
Sigma non-opioid intracellular receptor 1, sequence (Q9R0C9 whole entry): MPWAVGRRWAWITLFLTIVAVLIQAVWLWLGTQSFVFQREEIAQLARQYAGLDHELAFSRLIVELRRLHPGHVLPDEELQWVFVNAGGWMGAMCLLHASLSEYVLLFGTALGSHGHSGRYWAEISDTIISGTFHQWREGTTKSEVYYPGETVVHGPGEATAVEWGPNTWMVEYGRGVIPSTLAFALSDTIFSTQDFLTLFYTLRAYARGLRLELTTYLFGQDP
5-hydroxytryptamine receptor 7, sequence (P32305 whole entry): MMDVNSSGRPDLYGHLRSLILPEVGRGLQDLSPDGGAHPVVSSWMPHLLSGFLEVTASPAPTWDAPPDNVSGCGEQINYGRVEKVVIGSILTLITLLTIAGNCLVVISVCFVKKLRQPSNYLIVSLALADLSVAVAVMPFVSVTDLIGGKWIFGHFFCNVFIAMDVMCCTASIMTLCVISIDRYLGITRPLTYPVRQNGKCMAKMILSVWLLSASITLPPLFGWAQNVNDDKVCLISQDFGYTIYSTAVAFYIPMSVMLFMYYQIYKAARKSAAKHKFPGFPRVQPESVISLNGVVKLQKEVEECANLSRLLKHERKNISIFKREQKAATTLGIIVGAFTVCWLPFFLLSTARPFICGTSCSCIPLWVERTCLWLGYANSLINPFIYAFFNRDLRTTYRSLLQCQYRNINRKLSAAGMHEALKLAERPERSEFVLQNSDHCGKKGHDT

C1=C(CN2CCOCC2)COc2c1cccc2OC[C@H]1CNCCO1.CS(=O)(=O)O
Activity (Rattus norvegicus [1]): 142% | Control (Rattus norvegicus [2]): 153% | Potentiation [3]: 1.11 | Ki [4]: > 3 µM | Control (Rattus norvegicus [5]): 115% | Ratio of stimulation [6]: 1.28 and 1.39 | Ki [7]: > 10 µM | Ki [8]: > 10 µM | Ki [9]: > 10 µM | Ki [10]: > 3 µM

C1=C(CN2CCOCC2)COc2c1cccc2OC[C@@H]1CNCCO1.Cl
Ki [7]: > 10 µM | Ki [8]: > 10 µM | Ki [9]: > 10 µM
